Test results: ChEMBL document CHEMBL1128446, “Pyrazinoic acid esters with broad spectrum in vitro antimycobacterial activity” (1995)
Values after ≈ are worked out from the molar mass of the structure shown.

Experiments:
Type in all cases: functional
[1] = tested on: Mycobacterium tuberculosis; assay: Minimum Inhibitory Concentration against Mycobacterium tuberculosis ATCC 27294
Outline: (§1)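 Broth macrodilution in tubes of modified Middlebrook 7H10 broth (agar and malachite green omitted) with 10% OADC and 0.05% Tween 80 at pH 5.8. Cultures were grown 3 days at 37 °C on a rotary shaker, then diluted with 7H10 broth to 1 Klett unit/mL. Stocks were made in water or DMSO and filter-sterilised; 2-fold serial dilutions were tested. Tubes shaken 7–10 days at 37 °C, with a drug-free control. MIC = lowest concentration (μg/mL) with no visible turbidity.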

[2] = tested on: Mycobacterium avium; assay: Minimum Inhibitory Concentration in clinical isolates against Mycobacterium avium complex 101; outline: as §1
[3] = tested on: Mycobacterium kansasii; assay: Minimum Inhibitory Concentration against clinical isolates of Mycobacterium kansasii S
Outline: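 Grown 3 days at 37 °C on a rotary shaker in modified Middlebrook 7H10 broth (agar and malachite green omitted) with 10% OADC and 0.05% Tween 80. Diluted to 1 Klett unit/mL. Tubes held serial 2-fold dilutions in 7H10 broth at pH 5.8, from stocks in water or DMSO, and were shaken at 37 °C for 7–10 days with a drug-free control. MIC was the lowest concentration with no visible turbidity.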

[4] = tested on: Mycobacterium tuberculosis; assay: Minimum Inhibitory Concentration against Mycobacterium tuberculosis ATCC 35801; outline: as §1
[5] = tested on: Mycobacterium avium; assay: Minimum Inhibitory Concentration against clinical isolates of Mycobacterium avium complex ATCC 49601; outline: as §1
[6] = tested on: Mycobacterium avium; assay: Minimum Inhibitory Concentration in clinical isolates against Mycobacterium avium complex ATCC 49601; outline: as §1
[7] = Mycobacterium tuberculosis, ATCC 27294, read-out: MIC

Compound	MIC [1, 7] [µg/mL]	MIC [2] [µg/mL]	MIC [3] [µg/mL]	MIC [4] [µg/mL]	MIC [5] [µg/mL]	MIC [6] [µg/mL]	MIC [1] [µg/mL]
CCCCCCCC(C)OC(=O)c1cnc(Cl)cn1 (centres undefined)	1 (≈ 3.51 µM)	32 (≈ 112 µM)	< 0.03	0.5 (≈ 1.76 µM)	32 (≈ 112 µM)	–	–
CCCCCCCCC(C)(CCCC)OC(=O)c1cnc(Cl)cn1 (centres undefined)	16 (≈ 45.1 µM)	> 64	16 (≈ 45.1 µM)	16 (≈ 45.1 µM)	> 64	–	–
CCCCCCCCCOC(=O)c1cnc(C)cn1	1 (≈ 3.78 µM)	64 (≈ 242 µM)	2 (≈ 7.57 µM)	1 (≈ 3.78 µM)	32 (≈ 121 µM)	–	–
CCCCCC(C)OC(=O)c1cnc(Cl)cn1 (centres undefined)	0.06 (≈ 0.234 µM)	32 (≈ 125 µM)	< 0.125	0.5 (≈ 1.95 µM)	32 (≈ 125 µM)	–	–
Cc1cnc(C(=O)O)cn1	64 (≈ 463 µM)	1020 (≈ 7410 µM)	1020 (≈ 7410 µM)	64 (≈ 463 µM)	–	> 1020	–
O=C(O)c1cnc(Cl)cn1	64 (≈ 404 µM)	–	64 (≈ 404 µM)	64 (≈ 404 µM)	–	> 1020	–
O=C(Oc1ccc(F)cc1)c1cnccn1	32 (≈ 147 µM)	128 (≈ 587 µM)	64 (≈ 293 µM)	–	–	128 (≈ 587 µM)	32 (≈ 147 µM)
CCCCCCCCCCCC(C)OC(=O)c1cnc(Cl)cn1 (centres undefined)	2 (≈ 5.87 µM)	256 (≈ 751 µM)	0.06 (≈ 0.176 µM)	0.5 (≈ 1.47 µM)	32 (≈ 93.9 µM)	–	–
NC(=O)c1cnccn1 [PYRAZINAMIDE]	16 (≈ 130 µM)	> 2050	2050 (≈ 16600 µM)	32 (≈ 260 µM)	–	> 2050	–
O=C(O)c1cnccn1 [PYRAZINOIC ACID]	32 (≈ 258 µM)	> 1020	256 (≈ 2060 µM)	32 (≈ 258 µM)	–	> 1020	–
